Experimental data from ChEMBL document CHEMBL1121663, “(Acylaryloxy)acetic acid diuretics. 3. 2,3-Dihydro-5-acyl-2-benzofurancarboxylic acids, a new class of uricosuric diuretics” (1981).
Values joined by “and” are separate entries in the source; they are usually repeats but may differ in a detail not shown here. Equal entries are not always repeated.

Columns and labels:
Canis familiaris [1] = assay: Compound was tested for diuretic activity in dogs at 5 mg/kg dose after intravenous administration measured as microequivalent of Na+/minute; 5/95 (Control/Drug treated); assay type: functional, Canis lupus familiaris, Urine
Canis familiaris [2] = assay: Compound was tested for diuretic activity in dogs at 5 mg/kg dose after intravenous administration measured as microequivalent of K+/minute; 6/37 (Control/Drug treated); assay type: functional, Canis lupus familiaris, Urine
In short: (§1)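 Intravenous dog clearance study. A priming iv injection of 1.5 mL/kg isoosmotic pH 7.4 phosphate buffer (20 mg PO4/kg) was given first. This was followed by infusion of 3 mL/min pH 7.4 buffer containing 4% mannitol (6.9 mg PO4/min) throughout the experiment. Urinary Na+, K+ and Cl- were measured by standard methods. Each value is the mean of the two highest consecutive 15-min collections.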

Rattus norvegicus [3] = assay: Natriuretic activity in rats at 81 mg/kg of dosage; mequiv of Na; assay type: functional
In short: (§2)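 Rats housed three per metabolism cage received placebo vehicle or compound as a suspension in a final volume of 5.0 mL orally, with placebo groups run concurrently. Urine was collected over 0–5 h and analysed for Na+, K+ and Cl− by standard methods. Values are mequiv per cage, given as geometric means of three cages per dose level.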

Rattus norvegicus [4] = assay: Natriuretic activity in rats at 9 mg/kg of dosage; mequiv of Na; assay type: functional; in short: as §2
Canis familiaris [5] = assay: Compound was tested for diuretic activity in dogs at 5 mg/kg dose after intravenous administration measured as microequivalent of Cl-/minute; 4/72 (Control/Drug treated); assay type: functional, Canis lupus familiaris, Urine; in short: as §1
Rattus norvegicus [6] = assay: Compound was tested for natriuretic activity in rats at 3 mg/kg of dosage; mequiv of Na+ x 100/cage; assay type: functional; in short: as §2
Canis familiaris [7] = assay: Compound was tested for diuretic activity in dogs at 5 mg/kg dose after intravenous administration, activity is expressed as urine volume; 1/2; assay type: functional, Canis lupus familiaris
Rattus norvegicus [8] = assay: Natriuretic activity in rats at 27 mg/kg of dosage; mequiv of Na; assay type: functional; in short: as §2
Canis familiaris [9] = assay: Compound was tested for diuretic activity in dogs at 5 mg/kg dose after oral administration measured as microequivalent of K+/minute; assay type: functional, Canis lupus familiaris, Urine
In short: (§3)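 Oral dog test: water loading (250 mL po, then 500 mL 1 h later). One hour later bladders were emptied by catheter and compound or placebo given in gelatin capsules. Dogs were kept in metabolism cages. Voided urine plus catheterized bladder urine was pooled at 5 h, and Na+, K+ and Cl- were measured by standard methods. Geometric means are reported.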

Pan troglodytes [10] = assay: Compound was tested for natriuretic activity in chimpanzee at 5 mg/kg dose activity is measured as microequivalent of Na+/minute; muequiv of Na+/min; assay type: functional
In short: (§4)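 Inulin iv gave GFR; urate and inulin clearances and Na+, K+, Cl- excretion were measured by AutoAnalyzer. Controls were three 20-min periods; compound was given orally in aqueous solution via nasal catheter. Response was the mean of eight 15-20 min periods, reported as treatment minus control from single experiments.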

Canis familiaris [11] = assay: Compound was tested for diuretic activity in dogs at 5 mg/kg dose after oral administration measured as microequivalent of Cl-/minute; assay type: functional, Canis lupus familiaris, Urine; in short: as §3
Rattus norvegicus [12] = assay: Natriuretic activity in rats at 3 mg/kg of dosage; mequiv of Na; assay type: functional; in short: as §2
Canis familiaris [13] = assay: Compound was tested for diuretic activity in dogs at 5 mg/kg dose after oral administration measured as microequivalent of Na+/minute; assay type: functional, Canis lupus familiaris, Urine; in short: as §3
Canis familiaris [14] = assay: Diuretic activity in dogs following 5 mg/kg oral administration.
Canis familiaris [15] = assay: Compound was tested for diuretic activity in dogs at 5 mg/kg dose after intravenous administration measured as microequivalent of K+/minute; 9/46 (Control/Drug treated); assay type: functional, Canis lupus familiaris, Urine; in short: as §1
Canis familiaris [16] = assay: Compound was tested for diuretic activity in dogs at 5 mg/kg dose after intravenous administration, activity is expressed as urine volume; 0.6/6; assay type: functional, Canis lupus familiaris
Canis familiaris [17] = assay: Compound was tested for diuretic activity in dogs at 5 mg/kg dose after intravenous administration measured as microequivalent of Cl-/minute; 2/612 (Control/Drug treated); assay type: functional, Canis lupus familiaris, Urine; in short: as §1
[18] = Compound was tested for natriuretic activity in chimpanzee at 5 mg/kg dose activity is measured as ratio of clearance of urate / […]; Curate/Cinulin; assay type: functional; in short: as §4
Rattus norvegicus [19] = assay: Compound was tested for natriuretic activity in rats at 27 mg/kg of dosage; assay type: functional; in short: as §2
Canis familiaris [20] = assay: Compound was tested for diuretic activity in dogs at 5 mg/kg dose after intravenous administration measured as microequivalent of Na+/minute; 13/565 (Control/Drug treated); assay type: functional, Canis lupus familiaris, Urine
Canis familiaris [21] = assay: Compound was tested for diuretic activity in dogs at 5 mg/kg dose after intravenous administration measured as microequivalent of Cl-/minute; 5/102 (Control/Drug treated); assay type: functional, Canis lupus familiaris, Urine; in short: as §1
Canis familiaris [22] = assay: Compound was tested for diuretic activity in dogs at 5 mg/kg dose after intravenous administration measured as microequivalent of Na+/minute; 20/108 (Control/Drug treated); assay type: functional, Canis lupus familiaris, Urine
Canis familiaris [23] = assay: Compound was tested for diuretic activity in dogs at 5 mg/kg dose after intravenous administration measured as microequivalent of K+/minute; 6/36 (Control/Drug treated); assay type: functional, Canis lupus familiaris, Urine; in short: as §1
Canis familiaris [24] = assay: Compound was tested for diuretic activity in dogs at 5 mg/kg dose after intravenous administration, activity is expressed as urine volume; 0.6/1.3; assay type: functional, Canis lupus familiaris
Canis familiaris [25] = assay: Diuretic activity in dogs following 5 mg/kg i.v. administration.; assay type: functional, Canis lupus familiaris, Urine; conditions: route intravenous
Canis familiaris [26] = assay: Compound was tested for diuretic activity in dogs at 5 mg/kg dose after intravenous administration measured as microequivalent of K+/minute; 4/54 (Control/Drug treated); assay type: functional, Canis lupus familiaris, Urine; in short: as §1
Canis familiaris [27] = assay: Compound was tested for diuretic activity in dogs at 5 mg/kg dose after intravenous administration measured as microequivalent of Cl-/minute; 12/586 (Control/Drug treated); assay type: functional, Canis lupus familiaris, Urine; in short: as §1
Pan troglodytes [28] = assay: Compound was tested for natriuretic activity in chimpanzee at 5 mg/kg dose activity is measured as microequivalent of Na+/m; muequiv of Na+/minute; assay type: functional; in short: as §4
Canis familiaris [29] = assay: Compound was tested for diuretic activity in dogs at 5 mg/kg dose after intravenous administration, activity is expressed as urine volume; 1/6; assay type: functional, Canis lupus familiaris
Canis familiaris [30] = assay: Compound was tested for diuretic activity in dogs at 5 mg/kg dose after intravenous administration measured as microequivalent of K+/minute (Control/Drug treated); assay type: functional, Canis lupus familiaris, Urine; conditions: in the assay text read “oral” for “intravenous”
Canis familiaris [31] = assay: Compound was tested for diuretic activity in dogs at 5 mg/kg dose after oral administration, activity is expressed as urine volume
Canis familiaris [32] = assay: Compound was tested for diuretic activity in dogs at 5 mg/kg dose after intravenous administration measured as microequivalent of Cl-/minute (Control/Drug treated); assay type: functional, Canis lupus familiaris, Urine; conditions: in the assay text read “oral” for “intravenous”
Canis familiaris [33] = assay: Compound was tested for diuretic activity in dogs at 5 mg/kg dose after oral administration measured as microequivalent of Na+/minute
Canis familiaris [34] = assay: Compound was tested for diuretic activity in dogs at 5 mg/kg dose after intravenous administration activity is measured as microequivalent of Cl-/minute (Control/Drug treated); assay type: functional, Canis lupus familiaris, Urine; conditions: in the assay text read “oral” for “intravenous”
Canis familiaris [35] = assay: Compound was tested for diuretic activity in dogs at 5 mg/kg dose after intravenous administration measured as microequivalent of Cl-/minute; 5/156 (Control/Drug treated); assay type: functional, Canis lupus familiaris, Urine; in short: as §1
Canis familiaris [36] = assay: Compound was tested for diuretic activity in dogs at 5 mg/kg dose after intravenous administration measured as microequivalent of Na+/minute; 12/166 (Control/Drug treated); assay type: functional, Canis lupus familiaris, Urine
Canis familiaris [37] = assay: Compound was tested for diuretic activity in dogs at 5 mg/kg dose after intravenous administration measured as microequivalent of K+/minute; 15/33 (Control/Drug treated); assay type: functional, Canis lupus familiaris, Urine; in short: as §1
Canis familiaris [38] = assay: Compound was tested for diuretic activity in dogs at 5 mg/kg dose after intravenous administration measured as microequivalent of Cl-/minute; 6/70 (Control/Drug treated); assay type: functional, Canis lupus familiaris, Urine; in short: as §1
Canis familiaris [39] = assay: Compound was tested for diuretic activity in dogs at 5 mg/kg dose after intravenous administration measured as microequivalent of K+/minute; 10/18 (Control/Drug treated); assay type: functional, Canis lupus familiaris, Urine; in short: as §1
Canis familiaris [40] = assay: Compound was tested for diuretic activity in dogs at 5 mg/kg dose after intravenous administration measured as microequivalent of K+/minute; 6/18 (Control/Drug treated); assay type: functional, Canis lupus familiaris, Urine; in short: as §1
Canis familiaris [41] = assay: Compound was tested for diuretic activity in dogs at 5 mg/kg dose after intravenous administration measured as microequivalent of Na+/minute; 52/264 (Control/Drug treated); assay type: functional, Canis lupus familiaris, Urine
Canis familiaris [42] = assay: Compound was tested for diuretic activity in dogs at 5 mg/kg dose after intravenous administration measured as microequivalent of Cl-/minute; 16/271 (Control/Drug treated); assay type: functional, Canis lupus familiaris, Urine; in short: as §1

Row | Compound | Oral activity (Rattus norvegicus [3]) | Oral activity (Rattus norvegicus [4]) | Oral activity (Rattus norvegicus [8]) | Oral activity (Canis familiaris [9]) | Oral activity (Pan troglodytes [10]) | Oral activity (Canis familiaris [11]) | Oral activity (Rattus norvegicus [12]) | Oral activity (Canis familiaris [13]) | Urine volume (Canis familiaris [14]) [mL] | Ratio [18] | other results
1 | Cc1c(C(=O)c2cccs2)cc2c(c1C)OC(C(=O)O)C2 (stereo not given) | 71 | 68 | 61 |  |  |  |  |  |  |  | Na+ excretion (Canis familiaris [1]): 95 µequiv/min; K+ excretion (Canis familiaris [2]): 37 µequiv/min; Cl- excretion (Canis familiaris [5]): 72 µequiv/min; Oral activity (Rattus norvegicus [6]): 29; Urine volume (Canis familiaris [7]): 1 mL/min
2 | O=C(O)C1Cc2cc(Cc3cccs3)c(Cl)c(Cl)c2O1 (stereo not given) | 21 | 19 |  | 7.4 | 206 | 40.6 | 7 | 30.1 | 433 | 0.185 | K+ excretion (Canis familiaris [15]): 46 µequiv/min; Urine volume (Canis familiaris [16]): 0.6 mL/min; Cl- excretion (Canis familiaris [17]): 612 µequiv/min; Oral activity (Rattus norvegicus [19]): 19; Na+ excretion (Canis familiaris [20]): 565 µequiv/min
3 | O=C(Cc1ccccc1)c1cc2c(c(Cl)c1Cl)OC(C(=O)O)C2 (stereo not given) | 173 | 80 | 126 |  | 513 |  | 25 |  |  | 0.315 | Cl- excretion (Canis familiaris [21]): 102 µequiv/min; Na+ excretion (Canis familiaris [22]): 108 µequiv/min; K+ excretion (Canis familiaris [23]): 36 µequiv/min
4 | O=C(c1cccs1)c1cc2c(c(Cl)c1Cl)OC(C(=O)O)C2 (stereo not given) | 310 | 191 | 257 |  | 1360 |  | 175 |  |  | 0.34 | Urine volume (Canis familiaris [24]): 0.6 mL/min; Oral activity (Canis familiaris [9]; 5 mg/kg): 4.2 and 5.2; Urine volume (Canis familiaris [25]): 432 mL and 541 mL; Oral activity (Canis familiaris [11]; 5 mg/kg): 24.6 and 48.5; Oral activity (Canis familiaris [13]; 5 mg/kg): 18.7 and 37.7
5 | O=C(O)C1Cc2cc(C(O)c3cccs3)c(Cl)c(Cl)c2O1 (stereo not given) | 180 | 40 | 80 |  |  |  | 25 |  |  | 0.15 | K+ excretion (Canis familiaris [26]): 54 µequiv/min; Cl- excretion (Canis familiaris [27]): 586 µequiv/min; Oral activity (Pan troglodytes [28]): 550; Urine volume (Canis familiaris [29]): 1 mL/min
6 | O=CC1Cc2cc(C(=O)c3cccs3)c(Cl)c(Cl)c2O1 (stereo not given) | 144 | 84 | 107 | 3.1 |  | 21.6 | 74 | 16.3 | 337 |  | Oral activity (Canis familiaris [30]): 3.1; Oral activity (Canis familiaris [31]): 337 mL; Oral activity (Canis familiaris [32]): 21.6; Oral activity (Canis familiaris [33]): 16.3
7 | CCOC(=O)C1Cc2cc(C(=O)c3cccs3)c(Cl)c(Cl)c2O1 (stereo not given) | 167 | 87 | 128 | 1.6 |  | 8.7 | 76 | 7.7 | 166 |  | Oral activity (Canis familiaris [30]): 1.6; Oral activity (Canis familiaris [34]): 8.7; Oral activity (Canis familiaris [33]): 7.7
8 | NS(=O)(=O)c1cc2c(cc1Cl)NCNS2(=O)=O [HYDROCHLOROTHIAZIDE] |  | 112 |  |  | 144 |  |  |  |  |  | Cl- excretion (Canis familiaris [35]): 156 µequiv/min; Na+ excretion (Canis familiaris [36]): 166 µequiv/min; K+ excretion (Canis familiaris [37]): 33 µequiv/min
9 | COc1ccc(C(=O)c2cc3c(c(Cl)c2Cl)OC(C(=O)O)C3)cc1 (stereo not given) | 194 | 96 | 129 | 2.9 |  | 17.8 | 40 | 14.4 | 307 |  | Cl- excretion (Canis familiaris [38]): 70 µequiv/min; K+ excretion (Canis familiaris [39]): 18 µequiv/min
10 | O=C(O)C1Cc2cc(S(=O)(=O)c3cccs3)c(Cl)c(Cl)c2O1 (stereo not given) | 65 | 19 | 44 | 1.4 |  | 9.1 | 10 | 7.6 | 246 |  | K+ excretion (Canis familiaris [40]): 18 µequiv/min; Na+ excretion (Canis familiaris [41]): 264 µequiv/min; Cl- excretion (Canis familiaris [42]): 271 µequiv/min
